Screens from PubChem BioAssay.
In the library only some 2.9% were active in any assay of this set; here they are far more common.
MT stabilize HCS – microtubule stabilizers in HeLa cells, primary screen, imaging, high-content imaging; HeLa tubulin immunostaining HCS, 24 h; share of cells brighter than vehicle mean+2SD; % tubulin-high responders, % at 10 µM; 0.83% of 200,000 active; AID 2205, 2009;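 active = plate Z-score above 3 for both tubulin-high and condensed-nucleus cell shares, with cell loss under 80%, at 10 µM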;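 also: anti alpha tubulin signal scored within the nucleus-defined area of each cell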
b-catenin transl – modulators of beta-catenin nuclear translocation, primary screen, imaging, HeLa cells, immunofluorescence, high-content. 0.3% of 190,000 active. AID 1665, 2009. nuclear translocation activity, % at 5 µM;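 active = nuclear translocation activity above 50% at 5 µM, with a well cell count of 50 or more; inconclusive = wells under 50 cells across six images, flagged as toxic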;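 also: per-cell ratio of nuclear to cytoplasmic median beta-catenin stain intensity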
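Read-out: Nuclear/cytoplasmic beta-catenin signal ratio, % activation | Assay system: Human HeLa cell line | Times: 24 h compound exposure at 37°C, 5% CO2 | Signal: Fluorescence imaging of beta-catenin antibody stain plus DAPI | Dosing: 5 µM primary, 0.02–20 µM confirmation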
Ins promoter up – insulin promoter activators in MIN6 cells, imaging, high-content screening, mouse beta cells | MIN6 insulin promoter-GFP reporter; hits give high values | z-score at 5 µM | AID 1625, 2009 | 0.3% of 190,000 active;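 active = z-score above 3 at 5 µM with at least 500 cells counted in the well; inconclusive = wells under 500 cells, flagged as cytotoxic or low count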
Autophagy HCS – autophagy modulators in MEF cells, primary screen, imaging, high-content, MEF GFP-LC3 | MEF GFP-LC3 puncta imaging; test concentration mostly 10 µM | calls only at 10 µM (by protocol) | 0.98% of 190,000 active;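 active = percentage of spot-positive cells more than 3 SD above its plate mean, without a fluorescence outlier flag or 80% toxicity; inconclusive = no clear call, values can overlap the other calls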
Wee1 degr inh – Wee1 degradation inhibitors, primary screen, cell-based, HeLa, Wee1K328M-luciferase, luminescence; Wee1-like protein kinase (Homo sapiens), P30291; 1.2% of 220,000 active; reporter increase, % at 5 µM; HeLa Luc-Wee1K328M stability; 100% = proteasome inhibitor MG132 effect; AID 1321, 2008;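 active = activation above the mean of all tested compounds plus 3 SD, set per screening run, cut at about 8.8% in these data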;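 also: cells exposed to compound for 20 h before luminescence read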
Target sequence (P30291 whole entry K328M): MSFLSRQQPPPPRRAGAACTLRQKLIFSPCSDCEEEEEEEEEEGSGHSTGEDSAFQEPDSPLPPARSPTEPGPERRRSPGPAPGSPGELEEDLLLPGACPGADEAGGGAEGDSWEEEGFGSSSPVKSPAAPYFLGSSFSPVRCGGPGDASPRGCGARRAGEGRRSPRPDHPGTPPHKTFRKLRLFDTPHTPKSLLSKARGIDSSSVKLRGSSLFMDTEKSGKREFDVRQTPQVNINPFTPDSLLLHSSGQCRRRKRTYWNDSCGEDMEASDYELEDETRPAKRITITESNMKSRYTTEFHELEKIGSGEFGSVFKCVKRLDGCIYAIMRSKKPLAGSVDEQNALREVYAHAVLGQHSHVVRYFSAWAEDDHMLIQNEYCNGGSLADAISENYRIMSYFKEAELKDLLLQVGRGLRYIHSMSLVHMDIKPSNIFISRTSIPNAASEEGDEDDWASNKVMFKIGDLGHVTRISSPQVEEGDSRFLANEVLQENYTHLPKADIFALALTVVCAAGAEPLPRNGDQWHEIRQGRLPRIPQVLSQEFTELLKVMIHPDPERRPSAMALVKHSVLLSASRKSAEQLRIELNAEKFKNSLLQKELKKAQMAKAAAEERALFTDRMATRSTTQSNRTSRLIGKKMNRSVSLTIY
Each line names hits and unclear results; the compound was inactive in the other large screens.

O=C(CCn1cnc(-c2ccccc2)c1-c1ccccc1)N/N=C/c1ccc(O)cc1	MT stabilize HCS 23
Cc1ccc(NC(=O)CSc2nnc(CNC(=O)c3cccs3)o2)cc1	none (no result: b-catenin transl)
CN(C)CCOCCOc1ccccc1-c1ccccc1	Ins promoter up 5
Cc1c(Cl)cccc1NC(=S)N1CCN(S(=O)(=O)c2cccs2)CC1	none
CCn1c(C)nc2cc(C(=O)N3N=C(CCOC)CC3(O)C(F)(F)F)ccc21 (stereo not given)	none (no result: MT stabilize HCS, Autophagy HCS)
CCn1c(NCc2ccccc2NS(=O)(=O)c2ccc(C)cc2)nc2ccccc21	none
COc1ccc(S(=O)(=O)N2c3ccccc3OCC2C(C)(C)C)cc1 (stereo not given)	MT stabilize HCS 14
C=CCN1C(=O)/C(=C\C=C2\N(C)c3ccccc3C2(C)C)SC1=S	Autophagy HCS active (no result: Ins promoter up)
N=c1sccn1CC(=O)Nc1cc(Cl)ccc1[N+](=O)[O-]	Autophagy HCS active
COc1ccc(Cl)cc1NC(=O)CCN1CCN(C)CC1	none (no result: b-catenin transl, Ins promoter up)
CN(C)c1cccc(/C=C(\C#N)c2ccccc2)c1	Wee1 degr inh 10.0 (no result: MT stabilize HCS, Autophagy HCS)
O=C(N/N=C/c1ccc(Cl)cc1)c1n[nH]c2c1CCCC2	b-catenin transl 100 (no result: MT stabilize HCS, Autophagy HCS)
O=C(NC1CCCC1)c1ccccc1OCc1ccccc1	none
CC(C)(CCO)NC(=S)NC1CC2C=CC1C2 (stereo not given)	none (no result: MT stabilize HCS, Autophagy HCS)
COC(=O)C(Cc1c[nH]c2ccccc12)NC(=O)c1cccs1 (stereo not given)	none (no result: MT stabilize HCS, Autophagy HCS)
Cc1ccc(C(=O)Nc2c(-c3cccs3)c(=O)c3ccccc3n2C)cc1	Wee1 degr inh 9.1
COCCNC(=S)N/N=C(\C)c1cccc(OC)c1	none
O=C(COC(=O)CCCN1C(=O)c2cccc3cccc(c23)C1=O)Nc1cccc(Br)c1	MT stabilize HCS 13 (no result: b-catenin transl)
COc1ccc(C2=NOC(C(=O)NCc3ccco3)C2)cc1 (stereo not given)	MT stabilize HCS 38
O=C(N/N=C/C(Br)=C/c1ccccc1)c1n[nH]c2c1CCC2	b-catenin transl 161, Ins promoter up inconclusive, Autophagy HCS active
COc1cc(/C=C/C(=O)c2ccc(O)cc2)ccc1OCC#N	MT stabilize HCS 11
NC(=O)c1ccc(C(F)(F)F)n(Cc2cccc(Cl)c2)c1=O	none
CN(C)Cc1nnnn1-c1ccccc1	none (no result: MT stabilize HCS, Autophagy HCS)
Cc1onc(-c2ccccc2)c1C(=O)Nc1cc(C(F)(F)F)ccc1N1CCOCC1	MT stabilize HCS 33.2, b-catenin transl 69.8
CCC(CC)C1=NN2C(=N)/C(=C\c3cc(C)n(-c4cccc(C)c4)c3C)C(=O)N=C2S1	Autophagy HCS active
CCCCN1C(=O)/C(=C/C=C2/CC(C)(C)CN2C)SC1=S	Autophagy HCS active (no result: b-catenin transl, Ins promoter up)
COc1cc(CCC(=O)Nc2cc(Cl)ccc2N2CCN(C)CC2)cc(OC)c1OC	Wee1 degr inh 9.2
CCOC(=O)c1c(C)c(C(=O)OCC)n(C)c1C	none (no result: MT stabilize HCS, Autophagy HCS)
COc1cc(C(=O)OCn2nnc3ccccc3c2=O)cc(OC)c1OC	b-catenin transl 83
N#CC1=C(N)N2C(=C(C#N)C1c1ccccc1)Sc1ccccc12 (stereo not given)	Autophagy HCS active (no result: Ins promoter up)
c1ccc(Cn2nnc3c(NCc4ccc5c(c4)OCO5)nc(C4CC4)nc32)cc1	Autophagy HCS active
COc1ccc(/C=C/C(=O)Nc2ccc(OC)cc2[N+](=O)[O-])cc1	none
Cc1ccc2cc(/C=N/NC(=O)CN3CCCCC3)c(Cl)nc2c1	none
CC(=O)Nc1ccc(/C=N/Nc2nc3ccccc3[nH]2)cc1	none
C=C1CC2C=C(NC(C)=O)CC(C1)C2 (stereo not given)	Wee1 degr inh 9.6
O=C(COC(=O)CCCN1C(=O)c2cccc3cccc(c23)C1=O)Nc1cccc(C(F)(F)F)c1	none
Cc1nc(N2CCN(C(=O)c3ccc(Cl)cc3)CC2)c(C#N)c2c1COC(C)(C)C2	none (no result: Ins promoter up)
C=CCn1c(SCC(=O)NC2CCS(=O)(=O)C2)nc2scc(C3CC3)c2c1=O (stereo not given)	Wee1 degr inh 9.7
O=C(Nc1cccc(NC(=O)c2cccs2)c1)c1ccc2c(c1)OCCO2	none
CC(C)c1ccc2nc3sc(C(=O)N4CCc5ccccc5C4)c(N)c3cc2c1	none
CCN(CC(=O)Nc1ccc(C(C)=O)cc1)CC(=O)Nc1cccc(OC)c1	none
O=C(NC1CCN(Cc2ccccc2)CC1)c1ccc2c(c1)[nH]c(=O)n2Cc1ccc(F)cc1	none
O=C(N/N=C/c1ccc(Cl)cc1)c1sccc1OCc1ccc(F)cc1	MT stabilize HCS 19
O=C(Nc1ccc(Cl)cc1F)C1CC1	none
O=C(O)/C=C/c1ccc([N+](=O)[O-])o1	none
O=C(CN1CCCc2ccccc21)NCCc1ccc(Cl)cc1	none
COC(=O)C1=C(C)NC2=C(C(=O)c3ccccc32)C1c1cccc(OC)c1 (stereo not given)	none (no result: MT stabilize HCS, Autophagy HCS)
Clc1ccc(-c2csc(N3CCSCC3)n2)cc1	none (no result: b-catenin transl)
CNc1nc(SC(C)C(=O)Nc2ccc(Cl)c(Cl)c2)nc(N2CCOCC2)n1 (stereo not given)	none
Cc1nc2ccc(NC(=O)N3CCOCC3)cc2s1	Wee1 degr inh 10
CC(NCC(O)COC1CCC(C(C)(C)C)CC1)c1ccccc1 (stereo not given)	Autophagy HCS active (no result: b-catenin transl)
Cc1cccc(S(=O)(=O)Nc2ccc(C)c3c2OC(C)(C)C3)c1	Autophagy HCS active
O=c1cc(-c2ccccc2)[nH]n1-c1ccc([N+](=O)[O-])cc1	none (no result: b-catenin transl, Ins promoter up)
CCOCCCNC(=O)C1CCN(S(=O)(=O)CC)CC1	Wee1 degr inh 15
COc1ccc(C(=O)Nc2cccc(OC(=O)c3ccc(C)c(C)c3)c2)cc1	MT stabilize HCS 22
CCCNC(=O)c1sc2c(c1C(=O)Nc1ccccn1)CCCC2	Autophagy HCS active
Clc1ccccc1-c1ncc2ccccn12	Wee1 degr inh 8.9
Cc1ccc(Cc2c(C)nc3nc(SCC(=O)NCc4ccco4)nn3c2C)cc1	MT stabilize HCS 22, b-catenin transl 156
COC(=O)c1ccc(N2CCN(C)CC2)c(NC(=O)COc2ccc(OC)cc2)c1	Autophagy HCS active (no result: Ins promoter up)
COc1cccc(NC(=O)[C@H](C)NC(=O)C2CCN(S(=O)(=O)c3ccc(C)cc3)CC2)c1	none (no result: MT stabilize HCS, Autophagy HCS)
O=C(c1cccc(C(F)(F)F)c1)C1CCCN(C(=O)CCn2cnnn2)C1 (stereo not given)	none (no result: MT stabilize HCS, Autophagy HCS)
NS(=O)(=O)c1ccc(NC(=O)CN2C(=O)CCC2=O)cc1	none (no result: MT stabilize HCS, Autophagy HCS)
O=C(Nc1ccc(N2CCOCC2)cc1)c1ccc(Cl)nc1	none
CNC(=S)N1CCN=C1Nc1nc(C)cc(C)n1	none
CCn1c(SCC(=O)O)nc2ccccc21	none
